Reference: ChEMBL document CHEMBL2046345, “Synthesis of Leubethanol derivatives and evaluation against Mycobacterium tuberculosis” (Bioorg Med Chem, 2012)
≈ marks a conversion by molar mass, not a printed value.

Experiments:
[1] = tested on: Mycobacterium tuberculosis; experiment: Antimycobacterial activity against Mycobacterium tuberculosis H37Rv ATCC 27294 by MABA method; assay type: functional
In short: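 M. tuberculosis H37Rv (ATCC 27294), susceptible to all five first-line drugs, in modified Microplate Alamar Blue Assay. Two-fold serial dilutions were made in Middlebrook 7H9-OADC, 100–0.78 µg/mL, with 1:50 bacterial suspension (~6×10⁶ CFU/mL, McFarland 1). Incubation 37 °C, 5% CO₂, 5–7 days, then Alamar Blue plus 10% Tween-80, 24 h. MIC = first blue well, confirmed microscopically. Ethambutol was the reference; triplicate independent experiments.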

[2] = Cytotoxicity against african green monkey Vero cells after 48 hrs by MTT assay; assay type: cell-based; conditions: chlorocebus sabaeus
In short: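 Vero cells grown in RPMI-1640 with 10% FBS, penicillin and streptomycin, 37 °C, 5% CO₂. Exposed to compound 500–0.5 µg/mL for 48 h, then MTT (4 mg/mL in PBS) for 3 h. Formazan dissolved in DMSO, absorbance read at 575 nm. CC50 = concentration inhibiting 50% viability by linear regression; rounded mean of three experiments.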

[3] = Selectivity index, ratio of CC50 for african green monkey Vero cells to MIC for Mycobacterium tuberculosis H37Rv ATCC 27294; assay type: functional
In short: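 SI calculated as CC50 (Vero, MTT, 48 h) divided by MIC against H37Rv (MABA).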

SMILES | MIC [1] | CC50 at 48 h [2] | Selectivity Index [3]
Cc1cc(O)c2c(c1)[C@H]([C@@H](C)CCCC(C)(C)O)CC[C@H]2C | 200 µM (≈ 60.9 µg/mL) |  | 
CC(C)=CCC[C@H](C)[C@@H]1CC[C@@H](C)c2c(OC(=O)c3ccco3)cc(C)cc21 | > 200 µM |  | 
CCCCOc1cc(C)cc2c1[C@H](C)CC[C@H]2[C@@H](C)CCC=C(C)C | > 200 µM |  | 
Cc1cc(O)c2c(c1)[C@H]([C@@H](C)CCCC(C)C)CC[C@H]2C | 30.3 µM (≈ 8.74 µg/mL) | 192 µM | 6.3
CC(C)=CCC[C@H](C)[C@@H]1CC[C@@H](C)c2c(OCc3cc([N+](=O)[O-])cc([N+](=O)[O-])c3)cc(C)cc21 | > 200 µM |  | 
CC(C)=CCC[C@H](C)[C@@H]1CC[C@@H](C)c2c(OCCCCCCBr)cc(C)cc21 | > 200 µM |  | 
Cc1cc(O)c2c(c1)[C@H]([C@@H](C)CCC(O)C(C)(C)N=[N+]=[N-])CC[C@H]2C (stereo partly specified) | 181 µM (≈ 62.5 µg/mL) | 231 µM | 1.3
CCCCCCOc1cc(C)cc2c1[C@H](C)CC[C@H]2[C@@H](C)CCC=C(C)C | > 200 µM |  | 
CC(C)=CCC[C@H](C)[C@@H]1CC[C@@H](C)c2c(OCc3ccc(Cl)cc3)cc(C)cc21 | > 200 µM |  | 
CC(C)=CCC[C@H](C)[C@@H]1CC[C@@H](C)c2c(O)cc(C)c(Cc3cc([N+](=O)[O-])cc([N+](=O)[O-])c3)c21 | 17.2 µM (≈ 8.03 µg/mL) | > 770 µM | >45
CC(C)=CCC[C@H](C)[C@@H]1CC[C@@H](C)c2c(OC(=O)c3ccc([N+](=O)[O-])cc3)cc(C)cc21 | > 200 µM |  | 
CC(C)=CCC[C@H](C)[C@@H]1CC[C@@H](C)c2c(OCCCCCCOc3cc(C)cc4c3[C@H](C)CC[C@H]4[C@@H](C)CCC=C(C)C)cc(C)cc21 | 190 µM (≈ 124 µg/mL) |  | 
CC(C)=CCC[C@H](C)[C@@H]1CC[C@@H](C)c2c(OCCCCBr)cc(C)cc21 | > 200 µM |  | 
CCCCCC(=O)Oc1cc(C)cc2c1[C@H](C)CC[C@H]2[C@@H](C)CCC=C(C)C [LEUBETHANYL HEXANOATE] | > 200 µM |  | 
CC(C)=CCC[C@H](C)[C@@H]1CC[C@@H](C)c2c(OC(=O)c3ccccc3)cc(C)cc21 [LEUBETHANYL BENZOATE] | > 200 µM |  | 
CC(C)=CCC[C@H](C)[C@@H]1CC[C@@H](C)c2c(OCCCCOc3cc(C)cc4c3[C@H](C)CC[C@H]4[C@@H](C)CCC=C(C)C)cc(C)cc21 | 200 µM (≈ 125 µg/mL) |  | 
CC(C)=CCC[C@H](C)[C@@H]1CC[C@@H](C)c2c(OCc3ccc([N+](=O)[O-])cc3)cc(C)cc21 | > 200 µM |  | 
CC[C@@H](CO)NCCN[C@@H](CC)CO [ETHAMBUTOL] | 7.5 µM (≈ 1.53 µg/mL) | > 500 µM | >67
Cc1cc(O)c2c(c1)[C@H]([C@@H](C)CCC1OC1(C)C)CC[C@H]2C (mixture of isomers) | 103 µM | 661 µM | 6.4
CC(=O)Oc1cc(C)cc2c1[C@H](C)CC[C@H]2[C@@H](C)CCC=C(C)C [LEUBETHANYL ACETATE] | 48.7 µM | > 1100 µM | >22.6
COc1cc(C)cc2c1[C@H](C)CC[C@H]2[C@@H](C)CCC=C(C)C [LEUBETHANOL METHYL ETHER] | > 200 µM |  | 
Cc1cc(O)c2c(c1)[C@H]([C@@H](C)CCC(N)C(C)(C)O)CC[C@H]2C (stereo partly specified) | 98 µM (≈ 31.3 µg/mL) | 158 µM | 1.6
CC(C)=CCC[C@H](C)[C@@H]1CC[C@@H](C)c2c(O)cc(C)cc21 [LEUBETHANOL] | 25.1 µM (≈ 7.19 µg/mL) | 123 µM | 4.9
Cc1cc(O)c2c(c1)[C@H]([C@@H](C)CCC(O)C(C)(C)N)CC[C@H]2C (stereo partly specified) | 98 µM (≈ 31.3 µg/mL) | 141 µM | 1.4
Cc1cc(O)c2c(c1)[C@H]([C@@H](C)CCC(N=[N+]=[N-])C(C)(C)O)CC[C@H]2C (stereo partly specified) | 90 µM (≈ 31.1 µg/mL) | 127 µM | 1.4
C/C(=C\CC[C@H](C)[C@@H]1CC[C@@H](C)c2c(O)cc(C)cc21)CO | 25.8 µM (≈ 7.8 µg/mL) | 132 µM | 5.1
C/C(C=O)=C\CC[C@H](C)[C@@H]1CC[C@@H](C)c2c(O)cc(C)cc21 | 25.8 µM (≈ 7.75 µg/mL) | 116 µM | 4.5
